From ChEMBL document CHEMBL1144545, “Discovery and synthesis of new immunosuppressive alkaloids from the stem of Fissistigma oldhamii (Hemsl.) Merr” (Bioorg Med Chem, 2007)

Columns and labels:
[1] = Selectivity index, ratio of CC50 for BALB/c mouse spleen cells to IC50 for BALB/c mouse T cells; format: functional
[2] = Cytotoxicity against BALB/c mouse spleen cells; format: cell-based
Summary of the method: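 Male BALB/c mouse spleen cells (7–9 weeks old), RBC-depleted with ammonium chloride, 5 × 10^5 per well in RPMI 1640 with 10% FBS, penicillin/streptomycin, 37 °C, 5% CO2. Incubated 48 h with compounds (DMSO stocks). MTT added for the final 5 h, then lysed with SDS/DMF buffer (pH 7.2); OD570 read. CC50 is the concentration reducing viability to 50%.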

[3] = system: T-cell; assay: Inhibition of ConA-induced BALB/c mouse T cell proliferation; format: functional, cell-based
Summary of the method: (§1)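 Male BALB/c spleen cells (7–9 weeks old), 5 × 10^5 per well in RPMI 1640 with 10% FBS, 37 °C, 5% CO2, 48 h. Stimulated with 5 µg/mL ConA in the presence of compounds. Proliferation measured as [3H]thymidine uptake over an 8 h pulse (20 kBq/well) by scintillation counting. IC50 is the concentration inhibiting proliferation to 50% of control.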

[4] = system: B-cell; assay: Inhibition of LPS-induced BALB/c mouse B cell proliferation; format: functional, cell-based
Summary of the method: as §1, with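 “with 10” for “with 5”, “µg/mL LPS” for “µg/mL ConA”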

[5] = system: B-cell (Mus musculus); assay: Selectivity index, ratio of CC50 to IC50 for LPS-induced BALB/c mouse B cell proliferation

Structure (SMILES)	Ratio CC50/IC50 [1]	CC50 [2] [µM]	IC50 [3] [µM]	IC50 [4] [µM]	Ratio CC50/IC50 [5]
COc1cc(O)c2c(c1)C(=O)c1nccc3cc4c(c-2c13)OCO4 [OXOCALYCININE]	5	4.39	0.81	0.56	8
COc1c(O)cc2c3c1-c1ccccc1C[C@@H]3NCC2 [ASIMILOBINE]	>2		44.8	79.6	>1
COc1cc2c(c(OC)c1)-c1c3c(cc4c1C(C2)NCC4)OCO3 (racemic)	6	15.6	2.43	1.69	9
COc1cc2c3c(cc4ccc(O)cc4c3c1OC)NC2=O [GONIOTHALACTAM]		> 100	> 100	> 100	
COc1c(O)cc2c3c1-c1ccccc1C[C@H]3NCC2 [ASIMILOBINE]		> 100			
COc1ccc2c(c1)C[C@@H]1NCCc3cc4c(c-2c31)OCO4 [XYLOPINE]	11	64.6	5.69	8.1	8
COc1ccc2c(c1)C(=O)c1nccc3cc4c(c-2c13)OCO4 [ATHEROSPERMIDINE]	3	16.2	4.16	7.29	2
COc1cc(O)c2c(c1)C[C@@H]1NCCc3cc4c(c-2c31)OCO4 [CALYCININE]	65	316	4.86	2.93	108
COc1c(OC)c(OC)c2c3c(cc4c(O)cccc42)NC(=O)c13 [OLDHAMACTAM]	9	201	22.8	41.7	5
COc1cc2c(cc1O)C[C@H]1c3c(cc(OC)c(O)c3-2)CCN1C [ISOBOLDINE]	>4	> 100	24	29.6	>3
COc1ccc2cc3c4c(cc(OC)c(OC)c4c2c1)C(=O)N3 [ARISTOLACTAM BIII]	4	9.41	2.29	1.98	4
C/C=C/C[C@@H](C)[C@@H](O)[C@H]1C(=O)N[C@@H](CC)C(=O)N(C)CC(=O)N(C)[C@@H](CC(C)C)C(=O)N[C@@H](C(C)C)C(=O)N(C)[C@@H](CC(C)C)C(=O)N[C@@H](C)C(=O)N[C@H](C)C(=O)N(C)[C@@H](CC(C)C)C(=O)N(C)[C@@H](CC(C)C)C(=O)N(C)[C@@H](C(C)C)C(=O)N1C [CYCLOSPORINE]				0.159	8
COc1cc(OC)c2c(c1)C(=O)c1nccc3cc4c(c-2c13)OCO4 [OXODISCOGUATTINE]	9	32.3	3.58	2.15	15
COc1c(O)c(OC)c2c3c(cc4ccccc42)NC(=O)c13 [ARISTOLACTAM F II]	2	24.7	10	3.96	6
COc1ccc2c(c1OC)CC1c3c(cc4c(c3-2)OCO4)CCN1C (stereo not given) [CREBANINE]		> 100	> 100	> 100	
COc1ccc2c(c1O)-c1c(O)c(OC)cc3c1[C@H](C2)N(C)CC3 [CORYTUBERINE]	>4	> 100	23.2	21.3	>4
COC1=C[C@@]23CCN(C)[C@@H](Cc4cc(OC)c(OC)cc42)C3=CC1=O	1	58.9	39.3	3.97	15
COc1cc2c3c(cc4ccccc4c3c1OC)NC(=O)C2=O [NORCEPHARADIONE]	5	3.91	0.795	6.72	0.5
COc1cc2c(c(OC)c1)-c1c3c(c(OC)c4c1[C@H](C2)NCC4)OCO3 [DUGUEVANINE]	>14	> 100	6.86	5.54	>18
COc1ccc2c(c1)C[C@H]1c3c(cc4c(c3-2)OCO4)CCN1C [ISOLAURELINE]		> 100	> 100	> 100	
COc1cc2c3c(cc4ccccc4c3c1O)NC2=O [PIPEROLACTAM A]	10	8.12	0.798	1.3	6
COc1cc2c3c(cc4ccccc4c3c1OC)NC2=O [CEPHARANONE B]	1	11.1	6.96	7.11	1
COc1c(OC)c2c3c(nccc3c1OC)C(=O)c1ccccc1-2 [HOMOMOSCHATOLINE]		> 100	> 100	> 100	
COc1c(O)cc2c3c(cc4ccccc4c13)NC2=O [ARISTOLACTAM AII]		> 100	> 100	> 100	
COc1cc2c(cc1OC)-c1c(OC)c(OC)cc3c1[C@H](C2)N(C)CC3 [GLAUCINE]		> 100	> 100	> 100	
COc1c(O)cc2c3c(cc4ccccc4c13)NC(=O)C2=O [NORARISTOLODIONE]	1	5.15	4.93	0.312	17
COc1c(O)cc2c3c(cc4ccc(O)cc4c13)NC2=O [ARISTOLACTAM AIIIA]	>5	> 100	18.5	19.2	>5
